Data taken from ChEMBL document CHEMBL2016520, “Design, synthesis, molecular docking and biological evaluation of new dithiocarbamates substituted benzimidazole and chalcones as possible chemotherapeutic agents” (Bioorg Med Chem Lett, 2012).
pIC50: −log10 of the molar value.

test system: Cicer arietinum; assay: Antimitotic activity against chick pea seeds assessed as inhibition of germinating root growth after 7 days; format: functional, organism-based; settings: 168 h
Outline: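 Seeds germinated in Petri dishes on filter paper for 7 days, with the paper moistened every 24 h with drug solution. One dish held DMSO as control and one held cisplatin as the standard. Radicle length was measured in cm on day 7, and percent growth inhibition was calculated against the mean of the DMSO-treated control.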

| Structure (SMILES) | pIC50 |
| --- | --- |
| O=C(CC(SC(=S)N1CCCC1)c1ccccc1)c1ccccc1 (stereo not drawn) | 5.78 |
| S=C(SCc1nc2ccccc2[nH]1)N1CCCCC1 | 5.78 |
| O=C(CC(SC(=S)N1CCCCC1)c1ccccc1)c1ccccc1 (stereo not drawn) | 5.73 |
| CN(C)C(=S)SCc1nc2ccccc2[nH]1 | 5.67 |
| S=C(SCc1nc2ccccc2[nH]1)N1CCOCC1 | 5.72 |
| CCCCNC(=S)SCc1nc2ccccc2[nH]1 | 5.68 |
| CCN(CC)C(=S)SC(CC(=O)c1ccccc1)c1ccccc1 (stereo not drawn) | 5.74 |
| O=C(CC(SC(=S)Nc1nc2ccccc2s1)c1ccccc1)c1ccccc1 (stereo not drawn) | 5.82 |
| O=C(CC(SC(=S)N1CCOCC1)c1ccccc1)c1ccccc1 (stereo not drawn) | 5.78 |
| CCN(CC)C(=S)SCc1nc2ccccc2[nH]1 | 5.73 |
| CCCNC(=S)SCc1nc2ccccc2[nH]1 | 5.64 |
| CN(C)C(=S)SC(CC(=O)c1ccccc1)c1ccccc1 (stereo not drawn) | 5.61 |
| S=C(SCc1nc2ccccc2[nH]1)N1CCCC1 | 5.74 |
